Test system: MS2 coat protein
Test: apparent Kd, MS2 coat protein; higher = weaker binding; RNA-MaP array
In short: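 Designed RNAs were produced on an Illumina sequencing chip by transcription of sequenced DNA templates. Binding to fluorescently labeled MS2 coat protein (1.5 nM to 3 μM) was measured at room temperature with or without input ligand. The apparent Kd is the median of per-cluster binding-curve fits. Designs were excluded when measured on fewer than 10 clusters.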

[1] = designed as: OFF switch for flavin mononucleotide, no ligand
[2] = ligand present: flavin mononucleotide, designed as: OFF switch for flavin mononucleotide
[3] = designed as: ON switch for theophylline, no ligand
[4] = ligand present: theophylline, designed as: ON switch for theophylline
[5] = designed as: ON switch for tryptophan, no ligand
[6] = ligand present: tryptophan, designed as: ON switch for tryptophan
[7] = designed as: ON switch for flavin mononucleotide, no ligand
[8] = ligand present: flavin mononucleotide, designed as: ON switch for flavin mononucleotide
[9] = designed as: OFF switch for theophylline, no ligand
[10] = ligand present: theophylline, designed as: OFF switch for theophylline
[11] = designed as: OFF switch for tryptophan, no ligand
[12] = ligand present: tryptophan, designed as: OFF switch for tryptophan

Sequence	apparent Kd [1]	apparent Kd [2]	further results
GCAAUUCUUGAGAAGGUCGUAGUGCGCAGACCAAAAGCACAUGAGGAUCACCCAUGUGAUCAAACGAAGGAUAUCACAGUAGAA	51.9 nM	49.3 nM	
GACGGGCCUAUUGAUACCAGACCUAGUGACAACAUGAGGAUCACCCAUGUGACGGCAAAAGUCCCUUGGCAGCAAGUAGAAAUAA			apparent Kd [3]: 12.6 nM; apparent Kd [4]: 12.3 nM
UAAGUUUUAGAGAAGGCCUGGAAUUGCUGUGCAGGAGGAUAUCUGGGACAUGAGGAUCACCCAUGUAGCCGCUAAGCGUAAGGG	46.6 nM	83.1 nM	
UCCCUACCGUCGGCCGCCACUGGGUCAUACAGUUCGUAACUACAUGAGGAUCACCCAUGUGCAGCCAGGACCGGGACGCGCCUUG			apparent Kd [5]: 177 nM; apparent Kd [6]: 106 nM
GGAAAACCUCGAGGAUAUAGCACAUGAGGAUCACCCAUGUACCAUAAGUGUUGACAAAAGAGAGACUAGAAGGCGAAUCAAACC			apparent Kd [7]: 13.1 nM; apparent Kd [8]: 11.6 nM
UGAUGUAACAGAGGAUAUCACUCAAAUGCGGGCAUGUCGCACAUGUACAUGAGGAUCACCCAUGUUGAGAAGGCUGUGGUGCAA			apparent Kd [7]: 145 nM; apparent Kd [8]: 47.5 nM
AAAUGAGCGCAUCCCUAACAUGAGGAUCACCCAUGUGCUACAGAGGAUAUCGUCACCAUAUCUCACGAGAAGGCUGGUAUAUUG	9.25 nM	11.4 nM	
CCAUGGAGGACUGAGGAUAUUCGCAUAAGCACAUGAGGAUCACCCAUGUCAGAAAUAAAUCUCUAGAAGAAGGCAGCGCUAAGACA			apparent Kd [7]: 12.9 nM; apparent Kd [8]: 13.2 nM
CUGCUCUGUACUGAAGGAGAUACAUGAGGAUCACCCAUGUGCAGAAGGUGCUCAUUAAUAAUCGGCAAGGAUAUGCGGGCUUGA			apparent Kd [7]: 925 nM; apparent Kd [8]: 390 nM
AAUAGAGAGCAGAAGGCCCUAGUUAUCGGCAUGGGAGGAUAUGCACCAGAUAAUAACAUGAGGAUCACCCAUGUUGAAUAAGAA			apparent Kd [7]: 19.4 nM; apparent Kd [8]: 6.46 nM
CGACAUAACCGAGGAUAUCGCUGACGUAAGCACAUGAGGAUCACCCAUGUGAGUGAGAGUGAGUACGAGAAGGCGGAAUUAAGG			apparent Kd [7]: 53.3 nM; apparent Kd [8]: 16.5 nM
CUCUACAUGAGGAUCACCCAUGUAUUAAUACAACUGGGUGCUAGAAGGUGCACUUAAGAAUAGGGCAAGGAUAUAGACCGUUCA	158 nM	77.4 nM	
GAUAAAGCAGGAUAUACAUACCGGCCAUGACUAAAAGAAGGACAUGAGGAUCACCCAUGUAGAAGGGCUUAAAA	15.7 nM	30.5 nM	
CUUGUACAUGAGGAUCACCCAUGUGUCCGUAUCAAAGGAUAUAGCAUAUUCGCAGUGGUGCUAGAAGGUUGUAUAC			apparent Kd [7]: 20.9 nM; apparent Kd [8]: 10.5 nM
GUGAUGCCUUACACAUGAGGAUCACCCAUGUGGUGUAAGCGUAGAAGGUGAAUAUAUUCCAUAGUCAAGGAUAUACGAACAAUC	12.2 nM	11.5 nM	
GUACCUCCUCAGAAGGCGCGUAGAGCCGGCACAUGAGGAUCACCCAUGUCGAGGCGAAAUGCAGGCGAGGAUAUGAAGGGUUUC			apparent Kd [7]: 4.88 nM; apparent Kd [8]: 4.92 nM
UGAGAAGUAGGAUAUAAGUACACCUACAUGAGGAUCACCCAUGUACCUAACGUAGCCGAUUUAGAAGGACUGUCAA	58.7 nM	35.5 nM	
AUCGGCGCACAGAAGGGACGAUCAAACUGCUGAUCACAUGAGGAUCACCCAUGUUGUUUGGAUAGUCAGGAUAUGUUGACCAUG	17.6 nM	16 nM	
CGUCUGUGAGGAUAUGGUCGAGGUUGGUGAAUUACUUACAUCCAGAAGGCACAUGAGGAUCACCCAUGUACAUC	10.5 nM	13.8 nM	
CGUAAACAUGAGGAUCACCCAUGUGAUGAUACCAGCACGAUUAACUGCCCUUGGCAGCAUGUAUUGUACGACUUAUUGCCCAUCG			apparent Kd [3]: 14.8 nM; apparent Kd [4]: 16.8 nM
CCUCAACAUGAGGAUCACCCAUGUCAGGAUAUCUAGGAGACAUCACAUGCGUCCGAUGAGAGAAGGGACACAGU	25.1 nM	27.5 nM	
GAAAUACAUGAGGAUCACCCAUGUCAGGAUAUCGGUGAGAAAGAGCAUCUCUGCGGCCCGAGAAGGGACACAGG	64.5 nM	51.8 nM	
AAUACACAUGAGGAUCACCCAUGUAAGGAUAUCAAGCAUCAAACAUUAGAGUGAGGAGUGAGAAGGUACAUCAC	20.1 nM	16.3 nM	
UUUCAAGUAUCGGCCGCCACUCUAGUUGGUUGUUCAAUCCGAUUACAUGAGGAUCACCCAUGUCUGAGGACCGGGAUAAAGUAAU			apparent Kd [5]: 26.1 nM; apparent Kd [6]: 31.8 nM
GGGUUACUCUAUGAUACCAGUUCCAUGCCGAAACCUGUGUACAUGAGGAUCACCCAUGUGAACCCUUGGCAGCAUUAAUCAACUG			apparent Kd [9]: 97.5 nM; apparent Kd [10]: 258 nM
UCGAGUGGGCAGAAGGUGUCGGACUAUACAUGAGGAUCACCCAUGUGGAAACCUCCCGGUUUGAACAAGGAUAUGCCUCGUAAA			apparent Kd [7]: 95.6 nM; apparent Kd [8]: 71.4 nM
UAACGUAGCCGAGGAUAUAGUAGCGAUCAACAGAAACAUGAGGAUCACCCAUGUGCCACAAAAGACUAGAAGGCGGGCAACCCA			apparent Kd [7]: 15.4 nM; apparent Kd [8]: 11.2 nM

Sequence	apparent Kd [1]	apparent Kd [2]	further results
CCUGGACAUGAGGAUCACCCAUGUGAGGAUACCAGAUAUCCUGAUAUCCCUUGGCAGCCUCAUUACUUCGCAUUACCGAAACUUC			apparent Kd [3]: 103 nM; apparent Kd [4]: 249 nM
GCGUGAGCGACGUGUCUUCCACAUGAGGAUCACCCAUGUCGCAGAAGGACUUGAAUCGUAUUAAAGUAGGAUAUGCGUAGGACG			apparent Kd [7]: 38.3 nM; apparent Kd [8]: 29 nM
UUGAUUACCCAAGCGUGAUGGUCCUAGGAACGAGGACCGGUACGGCCGCCACUCGCAAGCAAACAUGAGGAUCACCCAUGUUUAU			apparent Kd [11]: 13.1 nM; apparent Kd [12]: 23 nM
GGAACGAUCACUUCUUUAUCUAAGGCGGAUACCAGUCCUCGGUUUGACCCUUGGCAGCCGACAACAUGAGGAUCACCCAUGUUCU			apparent Kd [9]: 15.6 nM; apparent Kd [10]: 20.4 nM
ACACCUCACGGAAUACAUGAGGAUCACCCAUGUUGGGAAGGAAGAAGGUUCCGUGUUGAUUGCUGAAAGGAUAUUCGUGACCCG	190 nM	153 nM	
CCAUGAAGCGAGGAUAUUCUCACUGCCAAGUUGGAAGAAGGCGCUACAUGAGGAUCACCCAUGUAGUCAGUCCG	5.07 nM	5.32 nM	
AACGUACAUGAGGAUCACCCAUGUGAGGAUAUGCCUAAAGAGUUCUAAGCAUCCAAGGGCAGAAGGCACAUGAA	99.1 nM	140 nM	
ACGAGAGCCCAGAAGGACACGGGAUACUCACAAGCAUUCUGGACAUGAGGAUCACCCAUGUGUAUGUAGGAUAUGGGAGUUGCG			apparent Kd [7]: 31 nM; apparent Kd [8]: 15.2 nM
UGGCUUGAAGGAUAUACAUGAGGAUCACCCAUGUAUCGCUAAAAGAGAAAUCCAUAAUGUAGAAGGUCAUCCCA	8.91 nM	12 nM	
UCACUCUGCCGAGGAUAUGCUGGGUCUGACAUGAGGAUCACCCAUGUAACGGGCAGAGUGUUCCAGCAGAAGGCGGCCAGUACC			apparent Kd [7]: 42.5 nM; apparent Kd [8]: 44.6 nM
UAUCGGGCAGGAUAUACAUGCGAUUACACUCUUCGGAAAGUACAUGAGGAUCACCCAUGUAGAAGGGCCAAGUG	10.4 nM	11 nM	
CGCGAGACGGCGGCCGCCACUUGUUGUUGGAAACUCGAGUUACAUGAGGAUCACCCAUGUCCUUAAAGGACCGGGCCGUAAGUAA			apparent Kd [5]: 226 nM; apparent Kd [6]: 164 nM
ACUUCAGAUACAGGAUAUAGCGUAACAUGAGGAUCACCCAUGUCUUGAUGCCUCUGUCGCGACGACUAGAAGGGUAAGCUUUGA	91.6 nM	86.7 nM	
ACAAGGAGUCAAGGAUAUGAUAGAAGUUACACAUGAGGAUCACCCAUGUUUCUCCGGUGUCAGAAUCAGAAGGUGAGUAUGCAU	85.2 nM	74.7 nM	
GAUAGGUGAGGAUAUGUGAGUGAUCACAUGAGGAUCACCCAUGUUGACUCAUGUUGGCUUACAGAAGGCACAGGAA	137 nM	97.2 nM	
CAUGUGUAAGGAUAUGCGUCGAUAUCAACUAACUAUAUGAUGCAGAAGGUACAUGAGGAUCACCCAUGUGAACU	30.3 nM	118 nM	
GCCUCGAACUCAGGAUAUCAGAGAGGUUGCCGCUGAGAAGGGAGACAUGAGGAUCACCCAUGUACAGUCAUGACCGUCGAGUUG			apparent Kd [7]: 65.8 nM; apparent Kd [8]: 84 nM
AUUGUCAAGUCGGCCGCCACUUCUGCCAUGGCCACCAGUCGACAUGAGGAUCACCCAUGUCUCUUAAGGACCGGGACUUUCAAUU			apparent Kd [5]: 13.2 nM; apparent Kd [6]: 12.1 nM
ACAACUGCAGGAUAUACGAGGGCCGAGGUAUCCGUCCUCGGACAUGAGGAUCACCCAUGUAGAAGGGCAACGAU	20.9 nM	24.1 nM	
UAGCGACAUGAGGAUCACCCAUGUGAGGAUAUGAAGUCUAUAACACAAGCUAAUGAAGACAGAAGGCACAUGAG	66.8 nM	59.3 nM	
AUAAAGGAAGGAUAUACAUGAGGAUCACCCAUGUUGAAAUACAGAAAAGGAGAAACAAGUAGAAGGACCGAUGU	14.2 nM	11.6 nM	
CAAGGGAAUACAGGAUAUUGCUGGAGUUGGGCGAGACAUGAGGAUCACCCAUGUUAUGCUAUAGUCAAGAAGGGUAUCUCGAGG	18.5 nM	13 nM	
AAACUGAUCUUCAGGAGUCACUAUAUCUCCCGAGGACCGGUACGGCCGCCACUCGAACGUUUACAUGAGGAUCACCCAUGUGACU			apparent Kd [11]: 14.8 nM; apparent Kd [12]: 19.6 nM
GCCCUGUGACUAGGAUAUGCCGGGAAACACAUCGCAGAAGGAGUCCACUCAUGUCGACAUGAGGAUCACCCAUGUACCAGGGUU	40.6 nM	29.9 nM	
UGGGUCCGAUCAGGAUAUUAGCUACCGGAGUAUGACUGGUACUACAUGAGGAUCACCCAUGUUGCUAAGAAGGGAUGAACUGAA			apparent Kd [7]: 97.4 nM; apparent Kd [8]: 26.6 nM
CUGCAGACCCAGAAGGUUCACAUGAGGAUCACCCAUGUGCCUAUCAAUAAGUAAGGUAAAGGCUGAAAGGAUAUGGGUAAAGGA			apparent Kd [7]: 10.7 nM; apparent Kd [8]: 8.47 nM
CCGCCUCGCGUCAGGAUAUGUAACAAUUGUCAAAUACAGAAGGGACAUGAGGAUCACCCAUGUUUACAUACCAA	18 nM	42.2 nM	

Reference: the EternaBench riboswitch data
